# H69AR inhibit – proliferation blockers of H69AR lung cancer cells, primary screen, cell-based, human, 86K library | H69AR lung tumor viability, ATP luminescence, 72 h; stronger effect = lower value | viability, % at 10 µM | 6% of 85,000 active;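 active means viability at or below 40%; inactive means viability above 40%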;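 further: multidrug resistant small cell line overexpressing MRP-1 efflux transporter; 100% = mean luminescence of untreated control wells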
# Lung fibro prol – antiproliferative effect on LL 47 fibroblasts – human, LL 47 cells, CellTiter-Glo luminescence, primary screen | viability, % at 10 µM | 1.1% of 85,000 active | AID 719, 2007 | LL 47 human lung fibroblast viability, ATP luminescence; stronger effect = lower value;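 active means viability at or below 50% in the single dose screen; inactive means viability above 50%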;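 further: compound exposure lasted 72 h before the ATP readout; 100% = median luminescence of untreated cell-only wells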
#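 Times – overnight cell rest, 72 h compound treatment at 37 °C · Test system – human lung fibroblast line LL 47, low passage · Amount – 1,150 cells in each well · Controls – cell-only wells, no compound · Doses – 0.1% DMSO in all compound wells · Measured by – CellTiter-Glo luminescence · Buffer or medium – IMEM plus 15% FBS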
# HUVEC prolif 384 – inhibitors of HUVEC proliferation, primary screen, cell-based, 384-well. CellTiter-Glo luminescence, 72 h; stronger effect = lower value. 1.1% of 86,000 active. viability, % at 10 µM (by protocol). AID 648, 2007;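 active means viability at or below 30%; inactive means viability above 30%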;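 further: 100% = median luminescence of DMSO-only cell control wells on each plate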
# PTEN del growth – growth suppression of PTEN-null HCT116, primary screen, cell-based, CellTiter-Glo; HCT116 PTEN-null viability, 60 h; stronger effect = lower value; AID 827, 2007; viability, % at 10 µM; 1.2% of 140,000 active;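 active means viability at or below a set limit, 4 SD under the median of all tested compounds, cut at about 3.7% in these data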;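 further: PTEN knockout HCT116 line with beta catenin targeted HCT116 as companion control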
# HCT116 bCat-KO – primary screen for growth suppressors in beta-catenin knockout HCT116 cells (colon tumor, human); HCT116 beta-catenin knockout viability, CellTiter-Glo, 60 h; stronger effect = lower value; viability, % at 10 µM; 1.5% of 140,000 active; AID 818, 2007;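 active means viability at or under a set limit, the compound median less 4 SD, cut at about 6% in these data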;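 further: 0% = Hyamine 1622 control at 20 µM and 100% = untreated cell control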
# Active calls of the source: *; . = no result given. The entries come from a sample that favours hits as a whole.
SMILES,H69AR inhibit,Lung fibro prol,HUVEC prolif 384,PTEN del growth,HCT116 bCat-KO
Cc1cc(NC(c2ccc(Cl)cc2)c2ccc3cccnc3c2O)no1 (configuration not stated),48,8.1*,11*,10,4.3*
O=C(Nc1nc2ccccc2s1)c1ccc(OCC2CCCO2)cc1 (configuration not stated),.,.,.,24,21
Cc1cccc(S(=O)(=O)c2c(N)n(/N=C/c3ccccc3)c3nc4ccccc4nc23)c1,44,93,99,53,53
Cc1cc(C)c2[nH]c(=O)c(CN(Cc3cccs3)C(=S)NCC3CCCO3)cc2c1 (configuration not stated),.,.,.,80,77
CCOC(=O)c1c(CN2CCN(c3ccccc3)CC2)oc2ccc(O)cc12,31*,92,27*,70,86
COc1ccc(/C=C/C(=O)OCC(=O)Nc2ccc(C)cc2)cc1S(=O)(=O)N1CCOCC1,.,.,.,101,100
C=Cn1ccnc1P(=S)(c1ccc2c(c1)c1ccccc1n2CC)c1nccn1C=C,13*,52,41,12,25
Cc1ccc2sc(NNC(=O)c3cc(-c4cccs4)nc4ccccc34)nc2c1C,.,.,.,4,4.8*
CCCCCn1c(=O)[nH]c2cc(C(=O)N3CCN(CC)CC3)ccc2c1=O,80,92,99,95,90
O=C(N/N=C/C=C\c1ccccc1[N+](=O)[O-])c1cccs1,.,.,.,79,76
Cc1ccc(C)c(S(=O)(=O)N2CCN(CC(=O)NC(=O)NCc3ccccc3)CC2)c1,.,.,.,88,92
Cc1ccc(C(=O)CSC2=C(C#N)C(c3ccco3)C3=C(CCCC3=O)N2)cc1 (configuration not stated),19*,60,50,18,19
Cc1csc(NC(=O)c2c(O)c3cccc4c3n(c2=O)CCC4)n1,36*,96,128,.,.
N#CC1=C(N)NC(SCc2ccccc2)=C(C#N)C12CCCCC2,11*,60,26*,37,16
Cc1sc2nc(SCC(=O)N3CCCCC3)[nH]c(=O)c2c1C,77,102,84,88,87
O=C1C(=O)c2c(C(=O)c3ccccc3)coc2-c2ccccc21,0.5*,36*,3.2*,1.5*,1.8*
CCOC(=O)c1ccccc1NC(=O)c1cccs1,95,95,80,85,88
Cc1ccc(NC(=O)c2ccccc2N(C)S(C)(=O)=O)cc1C,87,97,98,95,95
CC(=O)Nc1ccc(S(=O)(=O)N2CCOCC2)cc1,95,113,103,94,90
CS(=O)(=O)Cc1nc2ccccc2oc1=O,22*,107,112,47,54
CC1CCc2sc(C(=O)N=Nc3c(O)[nH]c4ccccc34)cc2C1 (configuration not stated),.,.,.,77,90
O=C(NCCN1C(=O)S/C(=C\c2ccc(F)cc2)C1=O)c1cccc(S(=O)(=O)N2CCOCC2)c1,.,.,.,105,75
Cc1c(Cl)cccc1N/C(SCC(=O)N1CCCCCC1)=C(/C#N)c1nc2ccccc2s1,.,.,.,1.6*,1.7*
Cn1cc(C(=O)c2ccc(Cl)cc2Cl)cc1C(=O)O,.,.,.,101,101
O=C(CSc1nc(-c2ccco2)cc(C(F)(F)F)n1)Nc1ccc2c(c1)CCC2,21*,60,58,43,50
N#Cc1c(Cl)nc(N/N=C/c2ccccc2)c(Cl)c1Cl,.,.,.,1.6*,2.8*
CCn1c(SCC(=O)N2CCc3ccccc3C2)nc2sc(C)c(C)c2c1=O,.,.,.,67,84
O=C(CN1CCOCC1)N1CCN(S(=O)(=O)c2ccccc2)C1c1ccccc1 (configuration not stated),61,91,98,88,84
Cc1ccc(-n2[nH]c(C)c(C=Nc3ccc(S(=O)(=O)N4CCOCC4)cc3)c2=O)c(C)c1,.,.,.,92,96
CCCN(CCC)S(=O)(=O)c1ccc(C(=O)NNc2nc(-c3ccccc3)c3cc(Br)ccc3n2)cc1,.,.,.,66,80

# Screens: PubChem, SRMLSC
